Reference: publication PMC9121347 (Bioconjugate Chemistry, 2022)

Experiments:
AD (APP/PS1) mice = assay: Dynamic microPET/CT imaging, AD mice; assay type: in vivo, mouse; conditions: AD (APP/PS1) vs normal (B6SJL) mice; any time point
[1] = tested on: phosphorylation of Akt in hCMEC/D3 monolayers; assay type: cell-based, human; conditions: 100 nM, 20 min, 37 °C in DMEM, Western blot, n = 3
Method in brief: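 hCMEC/D3 monolayers treated ± test compound (100 nM) in DMEM, 20 min, 37 °C, washed thrice with PBS, lysed in RIPA with protease/phosphatase inhibitors, protein by BCA. […] Blocked in 5% milk; anti-vinculin, Akt, p-Akt (S473) at 1:1000 overnight at 4 °C; dye-conjugated secondary at 1:2000, 1 h RT. p-AKT/AKT ratio, mean ± SD, unpaired t-test.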

| Compound | difference in uptake between normal and AD groups (brain and heart) (AD (APP/PS1) mice) | phosphorylation of Akt (p-AKT/AKT ratio) [1] |
| --- | --- | --- |
| [18F]c1ccc(-c2ccc3c(c2)[nH]c2ccncc23)cn1 [[^18F]AV1451, 7-(6-[^18F]fluoropyridin-3-yl)-5H-pyrido[4,3-b]indole] | neither of them showed any significant difference in the uptake between normal and AD groups at any time point | – |
| CNc1ccc(-c2nc3ccc(O)cc3s2)cc1 [[^11C]PIB, N-methyl [^11C] 2-(4′-methylaminophenyl)-6-hydroxy-benzothiazole] | neither of them showed any significant difference in the uptake between normal and AD groups at any time point | – |
| NOTA-insulin: insulin with p-SCN-Bn-NOTA linked to the lysine residue of chain B; labeling precursor | – | stimulated the phosphorylation of Akt |
